Data reported in publication PMC7058367 (Biochemical pharmacology, 2018).
Read-outs that look alike come from different tables or passages of the source.

Legend:
[1] = system: GluN1/GluN2D^ΔCTD receptors; format: cell-based, rat; conditions: 50 µM compound; compared to wildtype
[2] = molecular target: GluN1/GluN2D^ΔCTD receptors (Rattus norvegicus, UniProt P35439+Q62645); format: cell-based; conditions: 50 µM compound; 10 µM L-glutamate/10 µM glycine (Fig. 1C)
GluN1/GluN2B receptors = GluN1/GluN2B receptors (Rattus norvegicus, UniProt P35439+Q00960); format: cell-based
GluN1/GluN2C receptors = GluN1/GluN2C receptors (Rattus norvegicus, UniProt P35439+Q00961); format: cell-based; conditions: 5 mM EGTA injected vs controls (Fig. 6C, G)
Outline: (§1)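 Oocytes expressed wild-type GluN1a/GluN2 receptors from 15-30 ng RNA (1:3 molar) and were held in ND-96 at 17 °C for 1-5 days. For Ca2+ chelation, 5 mM EGTA (50 nL) was injected 1-2 h before recording, with uninjected and water-injected oocytes as controls. TEVC was run at -60 mV in 116 mM NaCl, 2 mM KCl, 0.3 mM BaCl2, 5 mM HEPES (pH 7.4). […] Values are mean ± s.e.m.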

[3] = molecular target: GluN1/GluN2B^ΔCTD receptors (Rattus norvegicus, UniProt P35439+Q00960); format: cell-based; conditions: 50 µM compound; 10 µM L-glutamate/10 µM glycine (Fig. 1C)
GluN1/GluN2D receptors = GluN1/GluN2D receptors (Rattus norvegicus, UniProt P35439+Q62645); format: cell-based; conditions: 5 mM EGTA injected vs controls (Fig. 6D, H)
Outline: as §1

GluN1/GluN2A receptors = GluN1/GluN2A receptors (Rattus norvegicus, UniProt P35439+Q00959); format: cell-based
Outline: (§2)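 Xenopus laevis oocytes were injected with GluN1a:GluN2 RNA at a 1:3 molar ratio (15-30 ng total; 10-20-fold more for CTD-deleted subunits) and kept in ND-96 at 17 °C for 1-5 days. TEVC was run at -60 mV in 116 mM NaCl, 2 mM KCl, 0.3 mM BaCl2, 5 mM HEPES, pH 7.4. […] Full-length controls came from the same batch and day; mean ± s.e.m.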

[4] = system: GluN1 CTD in neurons expressing GluN1-GFP, GluN2A and GluN1-mCherry; assay: CTD-FRET; format: cell-based, rat; conditions: 75 µM compound, absence of agonists, imaged 10 min after application (Fig. 8)
Outline: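 Rat primary hippocampal neurons were transfected at DIV 7-10 with ~2 µg total DNA (GluN1-GFP, GluN2A, GluN1-mCherry) by lipofection and imaged at 16-18 DIV in 0.87x HBSS, 5 mM HEPES, 1 mM glucose, 2.5 mM MgCl2, 0.5 mM CaCl2. Baseline and 10 min post-compound two-photon FLIM images were taken, each neuron imaged twice, compounds interleaved. Lifetimes were fit single-exponential and analysed blind; two preparations pooled.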

[5] = molecular target: GluN1^ΔCTD/GluN2C receptors (Rattus norvegicus, UniProt P35439+Q00961); format: cell-based; conditions: 50 µM compound; 10 µM L-glutamate/10 µM glycine (Fig. 1D)
Outline: as §2

[6] = molecular target: GluN1/GluN2C^ΔCTD receptors (Rattus norvegicus, UniProt P35439+Q00961); assay: Two-electrode voltage clamp of GluN2C CTD-deleted receptors; format: cell-based; conditions: 50 µM compound; 10 µM L-glutamate/10 µM glycine (Fig. 1B,C)
Outline: (§3)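 Xenopus laevis oocytes were injected with GluN1a and GluN2 RNA at a 1:3 molar ratio. The CTD was removed by a stop codon at GluN1 838K or GluN2C 855K, and 10-20-fold more RNA than wild type was injected. Oocytes were kept in ND-96 at 17 °C for 1-5 days. TEVC was run at -60 mV in Ba2+ buffer (pH 7.4). […] Full-length receptors were run alternately on the same day and oocyte batch. Values are mean ± s.e.m.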

[7] = molecular target: GluN1^ΔCTD/GluN2A receptors (Rattus norvegicus, UniProt P35439+Q00959); format: cell-based; conditions: 50 µM compound; 10 µM L-glutamate/10 µM glycine (Fig. 1D)
Outline: as §2

[8] = molecular target: GluN1^ΔCTD/GluN2B receptors (Rattus norvegicus, UniProt P35439+Q00960); format: cell-based; conditions: 50 µM compound; 10 µM L-glutamate/10 µM glycine (Fig. 1D)
Outline: as §2

[9] = molecular target: GluN1/GluN2A^ΔCTD receptors (Rattus norvegicus, UniProt P35439+Q00959); format: cell-based
Outline: as §2

[10] = molecular target: GluN1^ΔCTD/GluN2D receptors (Rattus norvegicus, UniProt P35439+Q62645); format: cell-based; conditions: 50 µM compound; 10 µM L-glutamate/10 µM glycine (Fig. 1D)
Outline: as §3

[11] = 2 µM PMA for 10 minutes, 50 µM UBP684, 100 µM PS (Fig. 7E, F)
[12] = 10 µM FSK and 1 mM IBMX for 10 minutes, 50 µM UBP684, 100 µM PS (Fig. 7B, C)
[13] = 50 µM compound, control media for U73122 experiment (Fig. 6I)

GluN1/GluN2D^ΔCTD receptors (Rattus norvegicus, UniProt P35439+Q62645), sequence (Q62645 28-869 limits assumed, stated change not applied, other chains not shown): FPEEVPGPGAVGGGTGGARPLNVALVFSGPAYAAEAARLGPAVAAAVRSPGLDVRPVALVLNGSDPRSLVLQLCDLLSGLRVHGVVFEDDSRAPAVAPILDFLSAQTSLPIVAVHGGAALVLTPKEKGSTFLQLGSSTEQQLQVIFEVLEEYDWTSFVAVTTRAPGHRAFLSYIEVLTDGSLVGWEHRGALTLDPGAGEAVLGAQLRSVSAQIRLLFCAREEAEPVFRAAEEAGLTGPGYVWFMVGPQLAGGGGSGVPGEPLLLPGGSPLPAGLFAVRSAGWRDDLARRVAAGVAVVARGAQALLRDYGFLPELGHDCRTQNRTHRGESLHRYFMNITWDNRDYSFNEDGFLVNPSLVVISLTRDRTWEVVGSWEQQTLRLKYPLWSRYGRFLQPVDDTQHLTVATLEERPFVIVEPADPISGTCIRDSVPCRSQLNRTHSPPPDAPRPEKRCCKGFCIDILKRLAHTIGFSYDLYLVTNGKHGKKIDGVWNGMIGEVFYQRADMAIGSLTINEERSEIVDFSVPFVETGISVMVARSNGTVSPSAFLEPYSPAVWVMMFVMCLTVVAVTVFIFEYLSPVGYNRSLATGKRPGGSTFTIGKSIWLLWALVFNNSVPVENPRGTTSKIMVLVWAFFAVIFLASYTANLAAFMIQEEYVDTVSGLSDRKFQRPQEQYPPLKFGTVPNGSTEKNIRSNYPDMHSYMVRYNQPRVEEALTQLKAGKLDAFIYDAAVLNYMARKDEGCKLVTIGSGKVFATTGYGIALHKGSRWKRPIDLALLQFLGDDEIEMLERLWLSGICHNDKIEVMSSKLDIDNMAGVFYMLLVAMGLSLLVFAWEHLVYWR
GluN1/GluN2C^ΔCTD receptors, sequence (Q00961 20-842, stated change not applied, other chains not shown): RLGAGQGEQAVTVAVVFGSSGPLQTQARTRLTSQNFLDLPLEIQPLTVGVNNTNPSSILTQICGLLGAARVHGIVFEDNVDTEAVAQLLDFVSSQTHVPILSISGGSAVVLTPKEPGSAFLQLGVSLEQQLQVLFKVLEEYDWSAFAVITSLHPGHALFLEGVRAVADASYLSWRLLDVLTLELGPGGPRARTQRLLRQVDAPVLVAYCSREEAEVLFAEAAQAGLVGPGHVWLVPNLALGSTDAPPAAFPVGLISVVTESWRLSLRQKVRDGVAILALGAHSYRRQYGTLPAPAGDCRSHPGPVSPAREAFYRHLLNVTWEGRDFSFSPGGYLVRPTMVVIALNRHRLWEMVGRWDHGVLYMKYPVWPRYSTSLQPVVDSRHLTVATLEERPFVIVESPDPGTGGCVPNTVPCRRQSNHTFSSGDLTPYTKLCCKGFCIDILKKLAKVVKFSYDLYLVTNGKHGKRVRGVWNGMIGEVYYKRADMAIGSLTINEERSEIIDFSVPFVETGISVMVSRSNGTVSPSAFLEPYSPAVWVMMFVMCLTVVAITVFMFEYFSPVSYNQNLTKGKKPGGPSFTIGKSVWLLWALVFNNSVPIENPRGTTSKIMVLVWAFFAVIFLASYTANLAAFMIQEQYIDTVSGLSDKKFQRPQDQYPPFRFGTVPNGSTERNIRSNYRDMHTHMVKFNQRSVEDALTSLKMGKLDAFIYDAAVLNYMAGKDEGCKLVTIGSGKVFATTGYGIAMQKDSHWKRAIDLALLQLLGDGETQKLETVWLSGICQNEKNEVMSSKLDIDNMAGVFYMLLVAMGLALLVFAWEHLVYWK
GluN1/GluN2D receptors, sequence (Q62645 28-1323, other chains not shown): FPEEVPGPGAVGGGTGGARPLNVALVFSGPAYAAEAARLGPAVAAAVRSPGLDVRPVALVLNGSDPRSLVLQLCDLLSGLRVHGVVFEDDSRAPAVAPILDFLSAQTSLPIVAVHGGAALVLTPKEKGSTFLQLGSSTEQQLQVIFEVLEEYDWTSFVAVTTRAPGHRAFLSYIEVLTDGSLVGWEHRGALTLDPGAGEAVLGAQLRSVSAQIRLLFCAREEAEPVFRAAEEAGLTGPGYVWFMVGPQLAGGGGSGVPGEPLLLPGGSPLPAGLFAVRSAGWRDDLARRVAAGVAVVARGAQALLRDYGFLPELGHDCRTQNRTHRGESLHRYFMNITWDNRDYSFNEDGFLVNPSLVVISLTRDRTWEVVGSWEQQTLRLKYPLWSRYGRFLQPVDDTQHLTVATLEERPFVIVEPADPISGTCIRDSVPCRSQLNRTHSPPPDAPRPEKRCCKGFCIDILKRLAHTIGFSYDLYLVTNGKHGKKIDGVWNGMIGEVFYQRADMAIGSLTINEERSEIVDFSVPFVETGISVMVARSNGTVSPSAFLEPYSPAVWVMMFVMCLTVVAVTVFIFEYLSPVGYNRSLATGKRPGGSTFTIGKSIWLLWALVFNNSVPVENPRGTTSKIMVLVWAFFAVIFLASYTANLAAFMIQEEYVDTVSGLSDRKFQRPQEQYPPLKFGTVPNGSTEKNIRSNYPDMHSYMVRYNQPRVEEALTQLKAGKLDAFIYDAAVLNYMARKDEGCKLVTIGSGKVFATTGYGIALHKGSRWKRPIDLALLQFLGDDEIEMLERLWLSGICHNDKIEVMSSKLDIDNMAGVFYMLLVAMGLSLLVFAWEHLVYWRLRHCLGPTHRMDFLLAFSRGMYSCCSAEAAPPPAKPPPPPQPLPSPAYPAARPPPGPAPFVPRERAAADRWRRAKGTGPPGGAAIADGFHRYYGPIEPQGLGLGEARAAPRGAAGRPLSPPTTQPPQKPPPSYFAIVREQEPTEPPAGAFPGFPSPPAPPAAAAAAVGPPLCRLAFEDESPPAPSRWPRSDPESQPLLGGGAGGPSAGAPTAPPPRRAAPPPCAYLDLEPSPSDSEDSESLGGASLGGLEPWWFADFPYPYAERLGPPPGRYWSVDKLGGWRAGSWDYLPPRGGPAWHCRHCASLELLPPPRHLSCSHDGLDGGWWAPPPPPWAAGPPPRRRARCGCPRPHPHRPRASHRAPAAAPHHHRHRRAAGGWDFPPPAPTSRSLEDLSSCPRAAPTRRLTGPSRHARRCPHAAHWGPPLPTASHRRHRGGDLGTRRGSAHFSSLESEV
GluN1^ΔCTD/GluN2D receptors, sequence (Q62645 28-1323, stated change not applied, other chains not shown): as the sequence (Q62645 28-1323, other chains not shown) above
GluN1/GluN2C receptors, sequence (Q00961 20-1237, other chains not shown): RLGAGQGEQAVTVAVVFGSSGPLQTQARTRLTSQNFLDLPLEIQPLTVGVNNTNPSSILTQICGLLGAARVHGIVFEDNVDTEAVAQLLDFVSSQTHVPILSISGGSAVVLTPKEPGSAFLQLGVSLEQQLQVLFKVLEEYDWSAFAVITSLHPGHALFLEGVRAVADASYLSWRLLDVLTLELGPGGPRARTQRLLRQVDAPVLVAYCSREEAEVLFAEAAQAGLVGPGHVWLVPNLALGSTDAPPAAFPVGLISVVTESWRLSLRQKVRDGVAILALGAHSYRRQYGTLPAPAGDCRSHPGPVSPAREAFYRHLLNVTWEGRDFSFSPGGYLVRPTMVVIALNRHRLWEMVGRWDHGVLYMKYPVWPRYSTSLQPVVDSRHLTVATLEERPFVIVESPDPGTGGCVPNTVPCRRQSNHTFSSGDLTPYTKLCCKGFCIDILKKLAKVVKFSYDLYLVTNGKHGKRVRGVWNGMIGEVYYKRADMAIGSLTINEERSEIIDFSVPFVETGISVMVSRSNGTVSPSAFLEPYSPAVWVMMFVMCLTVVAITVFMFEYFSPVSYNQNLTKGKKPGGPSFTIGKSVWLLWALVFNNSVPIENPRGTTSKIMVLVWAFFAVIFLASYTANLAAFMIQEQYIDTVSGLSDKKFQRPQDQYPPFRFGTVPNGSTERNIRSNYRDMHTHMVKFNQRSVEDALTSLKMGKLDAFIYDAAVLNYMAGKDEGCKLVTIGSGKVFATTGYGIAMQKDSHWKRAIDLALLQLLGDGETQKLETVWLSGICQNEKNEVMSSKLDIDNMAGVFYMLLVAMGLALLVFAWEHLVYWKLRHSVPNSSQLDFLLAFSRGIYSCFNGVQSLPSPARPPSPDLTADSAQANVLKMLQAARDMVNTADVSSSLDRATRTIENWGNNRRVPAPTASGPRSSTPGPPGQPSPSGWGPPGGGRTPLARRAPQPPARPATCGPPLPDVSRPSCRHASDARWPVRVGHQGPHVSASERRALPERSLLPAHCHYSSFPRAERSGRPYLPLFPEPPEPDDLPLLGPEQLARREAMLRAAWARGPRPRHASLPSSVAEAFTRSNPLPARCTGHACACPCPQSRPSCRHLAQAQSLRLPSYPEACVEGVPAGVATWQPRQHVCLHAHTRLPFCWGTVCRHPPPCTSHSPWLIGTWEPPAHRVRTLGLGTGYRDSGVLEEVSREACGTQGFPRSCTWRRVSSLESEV
GluN1^ΔCTD/GluN2C receptors, sequence (Q00961 20-1237, stated change not applied, other chains not shown): as the sequence (Q00961 20-1237, other chains not shown) above

Compound: CC(C)CCCc1ccc2cc(C(=O)O)ccc2c1 [UBP684]
- reduction of potentiation by GluN2D CTD deletion compared to wildtype [1]: approximately 50%
- % potentiation of agonist-evoked current [2]: 23 ± 4%
- effect of PKC activation by PMA on PAM activity (GluN1/GluN2B receptors; [11]): larger % potentiation
- effect of PKA activation on % potentiation (GluN1/GluN2B receptors; [12]): unchanged
- % potentiation of agonist response (GluN1/GluN2B receptors; 50 µM compound, H2O-injected control oocytes (Fig. 6B)): 45 ± 5%
- % potentiation of agonist-evoked current (GluN1/GluN2B receptors; [13]): 33 ± 4%
- % potentiation of agonist response (GluN1/GluN2B receptors; 50 µM compound, oocytes injected with 5 mM EGTA (Fig. 6B)): 28 ± 2%
- % potentiation of agonist response (GluN1/GluN2B receptors; 50 µM compound, un-injected control oocytes (Fig. 6B)): 48 ± 4%
- effect of EGTA injection on potentiation/modulation (GluN1/GluN2C receptors): no significant effect
- % potentiation of agonist-evoked current [3]: 74.4 ± 7.0%
- effect of EGTA injection on potentiation/modulation (GluN1/GluN2D receptors): no significant effect
- effect of PKC activation by PMA on PAM activity (GluN1/GluN2A receptors; [11]): larger % potentiation
- effect of PKA activation on % potentiation (GluN1/GluN2A receptors; [12]): unchanged
- % potentiation of agonist response (GluN1/GluN2A receptors; 50 µM compound, H2O-injected control oocytes (Fig. 6A)): 47 ± 13%
- % potentiation of agonist-evoked current (GluN1/GluN2A receptors; [13]): 24 ± 5%
- % potentiation of agonist response (GluN1/GluN2A receptors; 50 µM compound, oocytes injected with 5 mM EGTA (Fig. 6A)): 9 ± 3%
- % potentiation of agonist response (GluN1/GluN2A receptors; 50 µM compound, un-injected control oocytes (Fig. 6A)): 54 ± 5%
- change of GluN1-GFP fluorescence lifetime (movement of the GluN1 CTD) [4]: significant increase
- % potentiation of agonist-evoked current [5]: 5 ± 3%
- % inhibition of agonist-evoked current [6]: 20 ± 3%
- % potentiation of agonist-evoked current [7]: 3 ± 2%
- % potentiation of agonist-evoked current [8]: 44 ± 8%
- effect of PKC activation by PMA on PAM activity ([9]; 2 µM PMA for 10 minutes, 50 µM UBP684, 100 µM PS (Fig. 7G, H)): increased
- % potentiation of agonist-evoked current ([9]; 50 µM compound, 10 µM L-glutamate/10 µM glycine (Fig. 1C)): 27 ± 5%
- reduction of potentiation by GluN2A CTD deletion compared to wildtype ([9]; 50 µM compound, compared to wildtype): approximately 50%
- % potentiation of agonist-evoked current [10]: 19 ± 7%
